Blank lines part the entries; values can stand above or below the compound they belong to.
How the values were obtained:
Format in all cases: functional
Oryctolagus cuniculus [1] = organism: Oryctolagus cuniculus; experiment: Compound was tested for its ability to inhibit PAF induced platelet aggregation in rabbit at a dose of 10 uM
Mus musculus [2] = experiment: Compound was tested for protecting PAF-induced lethality in mouse at a dose of 0.5 mg/kg (Out of 41)
Method in brief: (§1)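 Female Swiss-Webster mice (20–25 g) were dosed ip with compound in saline at 10 mL/kg, and controls got saline alone. Thirty minutes later, racemic C16-PAF in saline was given as an iv tail-vein bolus at 10 mL/kg (75–150 µg/kg PAF). Survival was checked at 1.5 h and was recorded as dead/total.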

Mus musculus [3] = experiment: Compound was tested for protecting PAF-induced lethality in mouse at a dose of 0.5 mg/kg (Out of 9); method in brief: as §1
Mus musculus [4] = experiment: Compound was tested for protecting PAF-induced lethality in mouse at a dose of 0.5 mg/kg (Out of 38); method in brief: as §1
Oryctolagus cuniculus [5] = experiment: Compound was tested for protecting PAF-induced lethality in rabbit at a dose of 3 mg/kg (Out of 2)
Mus musculus [6] = experiment: Compound was tested for protecting PAF-induced lethality in mouse at a dose of 2.5 mg/kg (Out of 10); method in brief: as §1
Oryctolagus cuniculus [7] = experiment: Compound was tested for protecting PAF-induced lethality in rabbit at a dose of 2.5 mg/kg (Out of 2)
Method in brief: (§2)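 Rabbits got compound iv 15 min before an iv challenge of L-C16-PAF at 150 µg/kg, made from a methanol stock diluted in saline. Controls were saline-treated. Survival was checked at 1 h and was recorded as dead/total.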

Mus musculus [8] = experiment: Compound was tested for protecting PAF-induced lethality in mouse at a dose of 1.25 mg/kg (Out of 10); method in brief: as §1
Mus musculus [9] = experiment: Compound was tested for protecting PAF-induced lethality in mouse at a dose of 0.5 mg/kg (Out of 11); method in brief: as §1
Mus musculus [10] = experiment: Compound was tested for protecting PAF-induced lethality in mouse at a dose of 1 mg/kg (Out of 10); method in brief: as §1
Mus musculus [11] = experiment: Compound was tested for protecting PAF-induced lethality in mouse at a dose of 0.5 mg/kg (Out of 830); method in brief: as §1
Oryctolagus cuniculus [12] = experiment: Compound was tested for protecting PAF-induced lethality in rabbit at a dose of 1 mg/kg (Out of 11); method in brief: as §2
Oryctolagus cuniculus [13] = experiment: Compound was tested for protecting PAF-induced lethality in rabbit at a dose of 2.5 mg/kg (Out of 4); method in brief: as §2
Oryctolagus cuniculus [14] = experiment: Compound was tested for protecting PAF-induced lethality in rabbit at a dose of 5 mg/kg (Out of 5); method in brief: as §2
Oryctolagus cuniculus [15] = experiment: Compound was tested for protecting PAF-induced lethality in rabbit at a dose of 10 mg/kg (Out of 5); method in brief: as §2
Mus musculus [16] = experiment: Compound was tested for protecting PAF-induced lethality in mouse at a dose of 1 mg/kg (Out of 74); method in brief: as §1
Mus musculus [17] = experiment: Compound was tested for protecting PAF-induced lethality in mouse at a dose of 0.5 mg/kg (Out of 220); method in brief: as §1
Mus musculus [18] = experiment: Compound was tested for protecting PAF-induced lethality in mouse at a dose of 1 mg/kg (Out of 88); method in brief: as §1
Oryctolagus cuniculus [19] = experiment: Compound was tested for protecting PAF-induced lethality in rabbit at a dose of 5 mg/kg (Out of 3); method in brief: as §2
Oryctolagus cuniculus [20] = experiment: Compound was tested for protecting PAF-induced lethality in rabbit at a dose of 1 mg/kg (Out of 3); method in brief: as §2
Oryctolagus cuniculus [21] = experiment: Compound was tested for protecting PAF-induced lethality in rabbit at a dose of 1 mg/kg (Out of 2); method in brief: as §2
Mus musculus [22] = experiment: Compound was tested for protecting PAF-induced lethality in mouse at a dose of 10 mg/kg (Out of 12); method in brief: as §1
Oryctolagus cuniculus [23] = experiment: Compound was tested for protecting PAF-induced lethality in rabbit at a dose of 10 mg/kg (Out of 2); method in brief: as §2
Mus musculus [24] = experiment: Compound was tested for protecting PAF-induced lethality in mouse at a dose of 0.5 mg/kg (Out of 49); method in brief: as §1
Mus musculus [25] = experiment: Compound was tested for protecting PAF-induced lethality in mouse at a dose of 2.5 mg/kg (Out of 16); method in brief: as §1
Mus musculus [26] = experiment: Compound was tested for protecting PAF-induced lethality in mouse at a dose of 0.5 mg/kg (Out of 10); method in brief: as §1
Mus musculus [27] = experiment: Compound was tested for protecting PAF-induced lethality in mouse at a dose of 1 mg/kg (Out of 12); method in brief: as §1
Mus musculus [28] = experiment: Compound was tested for protecting PAF-induced lethality in mouse at a dose of 10 mg/kg (Out of 13); method in brief: as §1
Oryctolagus cuniculus [29] = organism: Oryctolagus cuniculus; experiment: Compound was tested for its ability to inhibit PAF induced platelet aggregation in rabbit at a dose of 50 uM
Oryctolagus cuniculus [30] = organism: Oryctolagus cuniculus; experiment: Compound was tested for its ability to inhibit PAF induced platelet aggregation in rabbit (No inhibition observed at a compound concentration up to 10 uM)
Mus musculus [31] = experiment: Compound was tested for protecting PAF-induced lethality in mouse at a dose of 10 mg/kg (Out of 10); method in brief: as §1
Mus musculus [32] = experiment: Compound was tested for protecting PAF-induced lethality in mouse at a dose of 0.5 mg/kg (Out of 23); method in brief: as §1

SMILES: CCCCCCCCCCCCCCCCOCC(COP(=O)(O)Oc1cccc(C/N=C(\S)Nc2ccccc2)c1)OC (stereo not drawn)
Inhibition (Oryctolagus cuniculus [1]): 22%

SMILES: CCCCCCCCCCCCCCOc1ccc(OP(=O)([O-])Oc2cccc(C[n+]3csc(C)c3)c2)c(OC)c1
Lethality (Mus musculus [2]): 16 dead/total

SMILES: CCCCCCCCCCCCCCOc1cccc(OP(=O)([O-])Oc2cccc(C[n+]3ccsc3)c2)c1OC
Lethality (Mus musculus [3]): 4 dead/total

SMILES: CCCCCCCCCCCCCCOc1cccc(OP(=O)([O-])Oc2cccc(C[n+]3csc(C)c3)c2)c1C(C)=O
Lethality (Mus musculus [4]): 18 dead/total

SMILES: CCCCCCCCCCCCOc1cccc(OCC(COP(=O)([O-])Oc2cccc(C[n+]3csc(C)c3)c2)OC)c1 (stereo not drawn)
Lethality (Oryctolagus cuniculus [5]): 1 dead/total

SMILES: CCCCCCCCCCCCCCCCCCNC(=O)OCC(COP(=O)([O-])Oc1ccccc1C[n+]1ccsc1)OC (stereo not drawn)
Lethality (Mus musculus [6]): 0 dead/total

SMILES: CCCCCCCCCCCCCCCCOCC(COP(=O)([O-])Oc1cccc(C[n+]2ccsc2)c1)OC (stereo not drawn)
Lethality (Oryctolagus cuniculus [7]): 1 dead/total | Lethality (Mus musculus [8]): 2 dead/total

SMILES: CCCCCCCCCCCCCCOc1cccc(OP(=O)([O-])Oc2cccc(C[n+]3ccsc3)c2)c1C(=O)OC
Lethality (Mus musculus [9]): 11 dead/total | Lethality (Mus musculus [10]): 5 dead/total

SMILES: CCCCCCCCCCCCCCOc1cccc(OP(=O)([O-])Oc2cccc(C[n+]3csc(C)c3)c2)c1C(=O)OC
Lethality (Mus musculus [11]): 165 dead/total | Lethality (Oryctolagus cuniculus [12]): 6 dead/total | Lethality (Oryctolagus cuniculus [13]): 0 dead/total | Lethality (Mus musculus [10]): 3 dead/total | Lethality (Oryctolagus cuniculus [14]): 0 dead/total

SMILES: CCCCCCCCCCCCOc1cccc(OCC(COP(=O)([O-])Oc2cccc(C[n+]3ccsc3)c2)OC)c1C (stereo not drawn)
Lethality (Mus musculus [9]): 1 dead/total

SMILES: CCCCCCCCCCCCCCCCOCC(COP(=O)([O-])Oc1ccccc1C[n+]1ccsc1)OC (stereo not drawn)
Lethality (Oryctolagus cuniculus [7]): 1 dead/total

SMILES: CCCCCCCCCCCCCCOc1cccc(OP(=O)([O-])Oc2cccc(C[n+]3csc(C)c3)c2)c1OC
Lethality (Oryctolagus cuniculus [15]): 0 dead/total | Lethality (Mus musculus [16]): 40 dead/total | Lethality (Mus musculus [17]): 80 dead/total | Lethality (Mus musculus [18]): 24 dead/total | Lethality (Oryctolagus cuniculus [19]): 1 dead/total | Lethality (Oryctolagus cuniculus [20]): 2 dead/total

SMILES: CCCCCCCCCCCCOc1cccc(OCC(COP(=O)([O-])Oc2cccc(C[n+]3csc(C)c3)c2)OCC)c1C (stereo not drawn)
Lethality (Oryctolagus cuniculus [21]): 1 dead/total | Lethality (Mus musculus [22]): 6 dead/total | Lethality (Oryctolagus cuniculus [7]): 1 dead/total | Lethality (Oryctolagus cuniculus [23]): 0 dead/total | Lethality (Mus musculus [24]): 23 dead/total | Lethality (Mus musculus [25]): 0 dead/total

SMILES: CCCCCCCCCCCCCCc1cccc(OCC(COP(=O)([O-])Oc2cccc(C[n+]3ccsc3)c2)OC)c1 (stereo not drawn)
Lethality (Mus musculus [26]): 0 dead/total | Lethality (Oryctolagus cuniculus [7]): 1 dead/total

SMILES: CCCCCCCCCCCCCCOc1cccc(OP(=O)([O-])Oc2cccc(C[n+]3c(C)sc(C)c3C)c2)c1OC
Lethality (Mus musculus [27]): 9 dead/total | Lethality (Mus musculus [28]): 6 dead/total

SMILES: CCCCCCCCCCCCCCCCOCC(COP(=O)([O-])Oc1cccc(C[n+]2csc(C)c2)c1)OC (stereo not drawn)
Lethality (Oryctolagus cuniculus [7]): 1 dead/total | Lethality (Mus musculus [8]): 4 dead/total

SMILES: CCCCCCCCCCCCOc1cc(OP(=O)([O-])Oc2cccc(C[n+]3ccsc3)c2)c(C(C)(C)C)cc1C(C)(C)C
Lethality (Oryctolagus cuniculus [7]): 2 dead/total | Inhibition (Oryctolagus cuniculus [29]): 15%

IC50 (Oryctolagus cuniculus [30]): Not Active
SMILES: CCCCCCCCCCCCCCOc1cccc(OP(=O)([O-])Oc2cccc(CC[n+]3csc(C)c3)c2)c1OC

SMILES: CCCCCCCCCCCCCCOc1ccc(C(=O)c2ccccc2)c(OP(=O)([O-])Oc2cccc(C[n+]3csc(C)c3)c2)c1
Lethality (Mus musculus [31]): 0 dead/total | Lethality (Mus musculus [10]): 3 dead/total

SMILES: CCCCCCCCCCCCOc1cc(C(C)(C)C)c(OP(=O)([O-])Oc2cccc(C[n+]3csc(C)c3)c2)cc1C(C)(C)C
Lethality (Oryctolagus cuniculus [7]): 0 dead/total

SMILES: CCCCCCCCCCCCCCOc1cccc(OP(=O)([O-])Oc2cccc(C[N+]3=CN=CC3)c2)c1OC
Inhibition (Oryctolagus cuniculus [29]): 12%

SMILES: CCCCCCCCCCCCCCOc1ccc(OP(=O)([O-])Oc2cccc(C[n+]3csc(C)c3)c2)c(C(C)=O)c1
Lethality (Mus musculus [32]): 6 dead/total
